This note sets out measurements from ChEMBL document CHEMBL1126834, “Chemistry, binding affinities, and behavioral properties of a new class of "antineophobic" mitochondrial DBI receptor complex (mDRC) ligands” (J Med Chem, 1993).

The structures appear in SMILES notation. Some results are limits rather than exact numbers.

For experiment [1], the target named is Adrenergic receptor alpha. The experiment can be described thus: Displacement of [3H]clonidine from alpha-adrenergic receptor in rat brain. It is filed as tissue-based.
A further experiment deals with Cannabinoid receptor 1 (Rattus norvegicus, UniProt P20272). The experiment can be described thus: Inhibitory activity, measured by displacement [3H]CP-55940 from cannabinoid receptor (CB1) in rat brain. It is filed as tissue-based.
Chain of Cannabinoid receptor 1 (P20272 whole entry): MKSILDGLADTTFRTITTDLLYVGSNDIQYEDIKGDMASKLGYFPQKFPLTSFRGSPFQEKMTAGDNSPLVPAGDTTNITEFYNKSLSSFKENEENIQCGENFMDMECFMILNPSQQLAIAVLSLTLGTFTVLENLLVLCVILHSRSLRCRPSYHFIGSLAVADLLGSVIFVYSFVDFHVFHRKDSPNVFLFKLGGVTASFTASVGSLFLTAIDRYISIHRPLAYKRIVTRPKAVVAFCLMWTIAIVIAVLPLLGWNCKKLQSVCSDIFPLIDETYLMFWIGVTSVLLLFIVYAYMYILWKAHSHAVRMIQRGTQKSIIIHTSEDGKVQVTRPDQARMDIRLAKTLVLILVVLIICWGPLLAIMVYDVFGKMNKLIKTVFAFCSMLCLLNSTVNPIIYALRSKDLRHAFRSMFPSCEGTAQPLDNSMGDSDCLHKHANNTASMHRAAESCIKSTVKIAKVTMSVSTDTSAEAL
For experiment [2], the target named is T1, Gastrin/cholecystokinin type B receptor (Rattus norvegicus, UniProt P30553).
T1 sequence (P30553 whole entry): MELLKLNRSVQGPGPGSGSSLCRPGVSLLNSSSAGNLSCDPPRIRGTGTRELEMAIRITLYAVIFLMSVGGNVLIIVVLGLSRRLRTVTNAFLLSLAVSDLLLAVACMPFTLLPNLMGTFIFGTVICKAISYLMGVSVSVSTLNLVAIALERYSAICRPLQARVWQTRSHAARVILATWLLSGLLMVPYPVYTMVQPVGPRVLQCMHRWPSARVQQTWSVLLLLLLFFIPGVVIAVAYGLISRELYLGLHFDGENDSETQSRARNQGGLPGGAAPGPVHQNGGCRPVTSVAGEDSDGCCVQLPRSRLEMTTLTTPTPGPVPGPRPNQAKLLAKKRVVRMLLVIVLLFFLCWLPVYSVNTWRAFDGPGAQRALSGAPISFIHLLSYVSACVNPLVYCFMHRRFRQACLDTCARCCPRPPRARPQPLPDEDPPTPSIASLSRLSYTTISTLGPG
The experiment can be described thus: Inhibitory activity by measuring its ability to displace [3H]L-365260 from cholecystokinin receptor in rat brain. It is filed as tissue-based.

The target of experiment [3] is GABA-A receptor; anion channel. Put plainly: Inhibitory activity at GABA A receptor, measured by the ability to displace [3H]GABA from GABA A receptor in rat brain. The experiment is classed as tissue-based.
Experiment [4] deals with GABA-A receptor; anion channel. Put plainly: Inhibitory activity at GABA A receptor, measured by the ability to displace [3H]zolpidem from GABA A receptor in rat brain. It is filed as tissue-based.
Experiment [5] can be described thus: Inhibitory activity by measuring its ability to displace [3H]spiperone from dopamine or serotonin 5-HT-1 receptors in rat brain. It is filed as tissue-based.
Experiment [6] deals with Adrenergic receptor alpha. The experiment can be described thus: Inhibitory activity by measuring its ability to displace [3H]WB-4101 from alpha-adrenergic receptor in rat brain. It is filed as tissue-based.
Experiment [7] is described as follows: Inhibitory activity by measuring its ability to displace [3H]glycine from glycine receptor in rat brain. The experiment is classed as tissue-based.
The target of experiment [8] is GABA-A receptor; anion channel. Put plainly: Inhibitory activity at GABA A receptor, measured by the ability to displace [3H]flumazenil from GABA A receptor in rat brain. It is filed as tissue-based.
Experiment [9] can be described thus: Tested for inhibitory activity by measuring its ability to displace [3H]AMPA from glutamate (non-NMDA) receptor in rat brain. It is filed as tissue-based.
The next experiment addresses Glutamate NMDA receptor. Put plainly: Inhibitory activity by measuring its ability to displace [3H]-MK-801 from glutamate(NMDA) receptor in rat brain. The experiment is classed as tissue-based.
Experiment [10] can be described thus: Inhibitory activity at GABA B receptor, measured by the ability to displace [3H]baclofen from GABA B receptor in rat brain. It is filed as tissue-based.
Experiment [11] concerns the target GABA-A receptor; anion channel. The experiment can be described thus: Inhibitory activity at GABA A receptor, measured by the ability to displace [35S]TBPS from GABA A receptor in rat brain. It is filed as tissue-based.
For another experiment, the target named is Adrenergic receptor beta (Rattus norvegicus, UniProt P18090+P10608+P26255). Put plainly: Inhibitory activity by measuring its ability to displace [125I]pindolol from beta-adrenergic receptor in rat brain. The experiment is classed as tissue-based.
The target in a further experiment is Translocator protein (Rattus norvegicus, UniProt P16257). Put plainly: Binding affinity against mitochondrial DBI complex (peripheral benzodiazepine receptor) using primary cultures of glial cells. In outline:
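Glia from cerebella of 8-day-old Sprague–Dawley rat pups, trypsin-dissociated and grown 14 days (~95% astroglia). Cells lysed in 50 mM Hepes pH 7.4, 4 μg protein per tube. Incubated with [3H]4'-chlorodiazepam and competitor for 90 min at 4 °C, then filtered. Nonspecific binding defined with 10 μM 4'-chlorodiazepam. Triplicate competition curves; IC50 by nonlinear regression, converted to Ki (Bylund–Yamamura).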

Experiment [12] relates to Rattus norvegicus. Put plainly: Tested for antineophobic activity using the elevated plus maze test administered at 58 umol/kg perorally in rats. It is filed as functional.
Experiment [13] addresses Sigma receptor (Rattus norvegicus). The experiment can be described thus: Tested for inhibitory activity by measuring its ability to displace [3H]3-PPP from sigma receptor in rat brain.
The target of another experiment is Opioid receptor (Rattus norvegicus, UniProt P33533+P34975+P33535). Put plainly: Inhibition of [3H]naxolone binding to opiate receptors in rat brain. It is filed as tissue-based.
The target of experiment [14] is Serotonin 2 (5-HT2) receptor (Rattus norvegicus). Put plainly: Inhibitory activity by measuring its ability to displace [3H]ketanserin from serotonin receptor in rat brain.
For experiment [15], the target named is Adrenergic receptor alpha. The experiment can be described thus: Inhibitory activity by measuring its ability to displace [3H]clonidine from alpha-adrenergic receptor in rat brain. The experiment is classed as tissue-based.
Experiment [16] relates to Rattus norvegicus. The experiment can be described thus: Tested for antineophobic activity using the elevated plus maze test administered at 59 umol/kg perorally in rats. The experiment is classed as functional.

Chain of Translocator protein (P16257 whole entry, looked up): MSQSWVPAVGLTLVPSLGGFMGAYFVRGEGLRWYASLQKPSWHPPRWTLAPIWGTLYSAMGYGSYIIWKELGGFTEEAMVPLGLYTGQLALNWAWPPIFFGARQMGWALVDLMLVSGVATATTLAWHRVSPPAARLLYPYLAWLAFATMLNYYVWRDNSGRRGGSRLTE

On to `CCCCCCCCN(CCCCCCCC)C(=O)Cc1c(-c2ccccc2)[nH]c2ccccc12`, for which the IC50 (in [1]; on Cannabinoid receptor 1; in [2]; in experiment [3]; in experiment [4]; in [5]) was greater than 1000 nM in each case. For the same compound, the IC50 (in experiment [6]; in experiment [7]; in experiment [8]; in experiment [9]; on Glutamate NMDA receptor; in [10]) was greater than 1000 nM in each case. Also, the IC50 (in [11]; on Adrenergic receptor beta) was greater than 1000 nM in each case. Besides, at Translocator protein, the Ki was greater than 1000 nM.

On to `CCCCCCN(CCCCCC)C(=O)Cc1c2n(c3ccccc13)Cc1ccccc1-2`, for which the No. of entries in the experiment with Rattus norvegicus [12] came out at 2. In addition, the Time with Rattus norvegicus [12] came out at 6.4%. The IC50 (in [1]; at Cannabinoid receptor 1; in experiment [2]; in experiment [3]; in experiment [4]; in experiment [5]) was greater than 1000 nM in each case. The IC50 (in experiment [6]; in experiment [7]; in [8]; in experiment [9]; at Glutamate NMDA receptor; in experiment [10]) was greater than 1000 nM throughout. Further, the IC50 (in experiment [11]; on Adrenergic receptor beta) was greater than 1000 nM throughout. Further, on Translocator protein, the Ki worked out at 7.7 nM.

`CCCN(CCC)C(=O)Cc1c2n(c3ccccc13)Cc1ccccc1-2`: the IC50 (in experiment [1]; on Cannabinoid receptor 1; in experiment [2]; in experiment [13]; in [3]; in [4]) was greater than 1000 nM in each case. Also, the IC50 (in experiment [5]; in [6]; in experiment [7]; at Opioid receptor; in [8]; in experiment [14]) was greater than 1000 nM throughout. Also, the IC50 (in [9]; on Glutamate NMDA receptor; in experiment [10]; in [11]; at Adrenergic receptor beta) was greater than 1000 nM each time. This compound showed a Ki on Translocator protein of 20 nM.

Regarding `CCCN(CCC)C(=O)Cc1cn(Cc2ccc(Br)cc2)c2ccccc12`, the No. of entries in the experiment on Rattus norvegicus [12] is listed as 0.6. In addition, the Time in the experiment with Rattus norvegicus [12] stood at 1%. Further, the IC50 (at Cannabinoid receptor 1; in [2]; in experiment [15]; in experiment [3]; in experiment [4]; in experiment [5]) was greater than 1000 nM throughout. Further, the half-maximal inhibitory concentration (IC50) (in [6]; in experiment [7]; in experiment [8]; in experiment [9]; on Glutamate NMDA receptor; in experiment [10]) was greater than 1000 nM throughout. The IC50 (in experiment [11]; at Adrenergic receptor beta) was greater than 1000 nM in each case. Further, on Translocator protein, the Ki turned out to be 200 nM.

As to `CCCCCCCCCCCCCCCCCCNC(=O)Cc1c(-c2ccccc2)[nH]c2ccccc12`, the IC50 (in experiment [1]; on Cannabinoid receptor 1; in experiment [2]; in experiment [13]; in experiment [3]; in experiment [4]) was greater than 1000 nM throughout. Also, the IC50 (in experiment [5]; in [6]; in [7]; on Opioid receptor; in experiment [8]; in experiment [14]) was greater than 1000 nM throughout. Moreover, the IC50 (in [9]; on Glutamate NMDA receptor; in experiment [10]; in [11]; on Adrenergic receptor beta) was greater than 1000 nM each time.

`CCCCCCNC(=O)Cc1c(-c2ccccc2)[nH]c2ccccc12`: the half-maximal inhibitory concentration (IC50) (on Cannabinoid receptor 1; in [2]; in experiment [13]; in [15]; in [3]; in [4]) was greater than 1000 nM each time. Further, the IC50 (in experiment [5]; in [6]; in experiment [7]; at Opioid receptor; in experiment [8]; in [14]) was greater than 1000 nM each time. Besides, the 50% inhibitory concentration (IC50) (in experiment [9]; on Glutamate NMDA receptor; in experiment [10]; in [11]; on Adrenergic receptor beta) was greater than 1000 nM in each case. The same compound returned a Ki at Translocator protein of 96 nM.

For `CCCN(CCC)C(=O)Cc1c(-c2ccc(Cl)cc2)[nH]c2ccc(Cl)cc12`, the IC50 (on Cannabinoid receptor 1; in experiment [2]; in [13]; in experiment [15]; in [3]; in experiment [4]) was greater than 1000 nM throughout. Moreover, the IC50 (in [5]; in experiment [6]; in experiment [7]; on Opioid receptor; in experiment [8]; in experiment [14]) was greater than 1000 nM throughout. Besides, the IC50 (in [9]; at Glutamate NMDA receptor; in [10]; in experiment [11]; at Adrenergic receptor beta) was greater than 1000 nM each time. The compound further had a Ki on Translocator protein of 3.9 nM.

Consider `CCCCCCN(CCCCCC)C(=O)Cc1c(-c2ccccc2)[nH]c2ccccc12`, for which the No. of entries in the experiment on Rattus norvegicus [16] was 1.6. In addition, the Time in the experiment with Rattus norvegicus [16] came to 6.2%. Further, the half-inhibitory concentration (IC50) (at Cannabinoid receptor 1; in [2]; in experiment [13]; in experiment [15]; in experiment [3]; in experiment [4]) was greater than 1000 nM in each case. The half-inhibitory concentration (IC50) (in [5]; in experiment [6]; in [7]; at Opioid receptor; in [8]; in experiment [14]) was greater than 1000 nM in each case. Also, the IC50 (in experiment [9]; on Glutamate NMDA receptor; in experiment [10]; in experiment [11]; on Adrenergic receptor beta) was greater than 1000 nM throughout. Also, at Translocator protein, the affinity corresponds to a Ki of 9.7 nM.

Consider `CCCN(CCC)C(=O)Cc1c(-c2ccc(I)cc2)[nH]c2ccccc12`, for which the IC50 (on Cannabinoid receptor 1; in experiment [2]; in [13]; in experiment [15]; in [3]; in [4]) was greater than 1000 nM throughout. The IC50 (in [5]; in experiment [6]; in experiment [7]; at Opioid receptor; in experiment [8]; in experiment [14]) was greater than 1000 nM in each case. Besides, the IC50 (in experiment [9]; at Glutamate NMDA receptor; in experiment [10]; in experiment [11]; at Adrenergic receptor beta) was greater than 1000 nM throughout. For the same compound, affinity at Translocator protein was put at a Ki of 216 nM.
